Experimental data: ChEMBL document CHEMBL1817551, “Design of small molecule inhibitors of acetyl-CoA carboxylase 1 and 2 showing reduction of hepatic malonyl-CoA levels in vivo in obese Zucker rats” (Bioorg Med Chem, 2011)
In brackets after ≈: the same amount, converted by molar mass.

What was measured:
[1] = Lipophilicity, log D of the compound; format: physicochemical; details: octanol/water
[2] = Solubility of the compound after 16 hrs by LC-UV/MS analysis; format: physicochemical
[3] = Fraction unbound in human plasma at 10 uM after 18 hrs by equilibrium dialysis method; format: ADME, cell-free
[4] = Intrinsic clearance in human liver microsome at 1 uM after 30 mins by LC-UV/MS analysis; format: ADME; details: liver microsomes
[5] = Clearance in Sprague-Dawley rat at 3 to 5 umol/kg, iv; format: ADME, organism-based; details: in vivo
Acetyl-CoA carboxylase 1 [6] = biological target: Acetyl-CoA carboxylase 1 (Homo sapiens, UniProt Q13085); test: Inhibition of human recombinant his-tagged ACC1 expressed in baculovirus/Sf9 cell assessed as inorganic phosphate formation […] measured after 1.5 hrs by Malachite green reagent method
[7] = Clearance in C57BL/6 mouse at 5 umol/kg, iv and 10 umol/kg, po; format: ADME, organism-based; details: in vivo
[8] = Volume of distribution in C57BL/6 mouse at 5 umol/kg, iv and 10 umol/kg, po; format: ADME, organism-based; details: in vivo
[9] = Half life in C57BL/6 mouse at 10 umol/kg, po; format: ADME, organism-based; details: in vivo
[10] = Oral bioavailability in C57BL/6 mouse at 10 umol/kg; format: ADME, organism-based; details: in vivo
[11] = biological target: Acetyl-Coenzyme A carboxylase 2 (Rattus norvegicus, UniProt Q1HEC0); test: Inhibition of ACC2 […] preincubated for 15 mins measured after 1.5 hrs using Malachite green reagent method
Rattus norvegicus [12] = test: Antiobesity activity in obese Zucker rat assessed as reduction in hepatic malonyl-coA level, iv administered 2 hrs; format: functional; set-up: scale not given: the % may be the effect or the level left
Summary of the method: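 Obese Zucker rats were anaesthetized with Inactin (180 mg/kg ip), tracheotomized and fitted with carotid and jugular catheters. After 1.5 h post-surgery stabilization at 37.5 °C, compound or vehicle was infused iv; lean vehicle controls were included. Hepatic malonyl-CoA was measured by ion-pair HPLC–negative ESI MS/MS against a ¹³C₃ internal standard and related to plasma free exposure (fu×Cp/rat ACC2 IC50).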

Acetyl-CoA carboxylase 1 [13] = biological target: Acetyl-CoA carboxylase 1 (Rattus norvegicus, UniProt P11497); test: Inhibition of rat ACC1 assessed as inorganic phosphate generation preincubated for 5 mins measured after 1.5 hrs using Malachite green reagent method
Acetyl-CoA carboxylase 2 = Acetyl-CoA carboxylase 2 (Homo sapiens, UniProt O00763); test: Inhibition of human recombinant his-tagged ACC2 expressed in baculovirus/Sf9 cell assessed as inorganic phosphate formation […] measured after 1.5 hrs by Malachite green reagent method
Acetyl-CoA carboxylase 2, sequence (O00763 whole entry): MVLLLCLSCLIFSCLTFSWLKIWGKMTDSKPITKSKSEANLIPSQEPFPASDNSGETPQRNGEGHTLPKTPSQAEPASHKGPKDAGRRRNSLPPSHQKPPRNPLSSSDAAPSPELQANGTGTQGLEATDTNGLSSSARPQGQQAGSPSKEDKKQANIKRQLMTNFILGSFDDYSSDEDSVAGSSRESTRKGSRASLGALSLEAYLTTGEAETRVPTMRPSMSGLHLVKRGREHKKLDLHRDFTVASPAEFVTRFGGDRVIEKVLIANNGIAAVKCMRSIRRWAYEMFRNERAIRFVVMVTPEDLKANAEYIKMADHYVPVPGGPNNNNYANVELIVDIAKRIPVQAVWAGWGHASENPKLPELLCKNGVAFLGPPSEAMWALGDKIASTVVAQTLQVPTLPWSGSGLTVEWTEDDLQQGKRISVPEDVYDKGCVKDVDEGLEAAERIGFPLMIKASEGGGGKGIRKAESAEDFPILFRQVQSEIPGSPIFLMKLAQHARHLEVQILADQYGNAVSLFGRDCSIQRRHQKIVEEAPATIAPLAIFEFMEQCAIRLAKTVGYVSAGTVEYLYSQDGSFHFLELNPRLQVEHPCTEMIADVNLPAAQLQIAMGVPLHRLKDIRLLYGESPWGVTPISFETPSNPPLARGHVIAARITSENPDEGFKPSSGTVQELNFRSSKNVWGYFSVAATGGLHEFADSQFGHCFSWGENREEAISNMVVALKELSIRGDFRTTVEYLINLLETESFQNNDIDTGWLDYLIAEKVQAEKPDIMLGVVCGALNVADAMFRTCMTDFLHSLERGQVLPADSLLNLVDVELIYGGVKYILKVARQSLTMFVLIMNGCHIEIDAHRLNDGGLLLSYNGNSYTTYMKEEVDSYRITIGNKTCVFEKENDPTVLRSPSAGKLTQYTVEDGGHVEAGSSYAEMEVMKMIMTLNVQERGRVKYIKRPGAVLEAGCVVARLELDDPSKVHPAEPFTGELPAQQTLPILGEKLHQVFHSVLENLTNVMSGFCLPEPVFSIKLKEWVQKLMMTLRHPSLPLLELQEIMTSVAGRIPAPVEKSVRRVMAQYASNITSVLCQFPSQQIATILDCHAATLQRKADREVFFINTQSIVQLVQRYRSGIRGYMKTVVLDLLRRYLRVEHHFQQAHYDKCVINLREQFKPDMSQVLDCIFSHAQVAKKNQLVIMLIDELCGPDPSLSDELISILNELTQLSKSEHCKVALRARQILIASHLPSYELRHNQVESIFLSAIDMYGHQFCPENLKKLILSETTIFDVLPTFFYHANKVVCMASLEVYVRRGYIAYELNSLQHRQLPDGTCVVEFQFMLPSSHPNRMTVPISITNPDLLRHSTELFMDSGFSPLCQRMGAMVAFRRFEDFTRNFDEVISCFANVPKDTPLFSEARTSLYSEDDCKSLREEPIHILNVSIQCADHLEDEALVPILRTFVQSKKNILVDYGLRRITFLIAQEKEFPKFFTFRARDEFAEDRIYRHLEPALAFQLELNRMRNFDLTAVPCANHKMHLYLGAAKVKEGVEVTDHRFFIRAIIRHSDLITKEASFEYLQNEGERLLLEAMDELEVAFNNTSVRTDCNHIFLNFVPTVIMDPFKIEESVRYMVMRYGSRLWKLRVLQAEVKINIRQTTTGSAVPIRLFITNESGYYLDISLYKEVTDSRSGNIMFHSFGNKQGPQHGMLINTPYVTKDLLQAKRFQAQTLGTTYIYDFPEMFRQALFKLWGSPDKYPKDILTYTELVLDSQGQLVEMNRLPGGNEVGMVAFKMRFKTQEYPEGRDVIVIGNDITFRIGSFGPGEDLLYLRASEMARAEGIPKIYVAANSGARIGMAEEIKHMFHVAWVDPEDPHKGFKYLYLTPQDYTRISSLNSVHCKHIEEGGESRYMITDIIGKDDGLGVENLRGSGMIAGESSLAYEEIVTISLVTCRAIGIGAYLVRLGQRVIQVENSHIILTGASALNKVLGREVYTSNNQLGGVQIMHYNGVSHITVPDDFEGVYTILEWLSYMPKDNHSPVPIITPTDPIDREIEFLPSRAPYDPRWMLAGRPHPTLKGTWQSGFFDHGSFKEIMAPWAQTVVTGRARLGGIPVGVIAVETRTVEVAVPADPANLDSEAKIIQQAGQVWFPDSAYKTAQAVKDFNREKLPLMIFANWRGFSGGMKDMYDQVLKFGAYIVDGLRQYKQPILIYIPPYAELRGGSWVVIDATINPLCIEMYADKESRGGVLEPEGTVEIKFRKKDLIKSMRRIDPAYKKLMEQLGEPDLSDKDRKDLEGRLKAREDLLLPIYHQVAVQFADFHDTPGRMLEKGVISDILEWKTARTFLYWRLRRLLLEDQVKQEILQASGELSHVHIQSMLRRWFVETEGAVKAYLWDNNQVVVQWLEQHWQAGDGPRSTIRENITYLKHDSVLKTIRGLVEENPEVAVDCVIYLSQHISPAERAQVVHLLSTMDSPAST

CYP2C19 = CYP2C19 (Homo sapiens, UniProt P33261); test: Inhibition of CYP2C19 at 13 uM; format: ADME
CYP2C19, sequence (P33261 whole entry): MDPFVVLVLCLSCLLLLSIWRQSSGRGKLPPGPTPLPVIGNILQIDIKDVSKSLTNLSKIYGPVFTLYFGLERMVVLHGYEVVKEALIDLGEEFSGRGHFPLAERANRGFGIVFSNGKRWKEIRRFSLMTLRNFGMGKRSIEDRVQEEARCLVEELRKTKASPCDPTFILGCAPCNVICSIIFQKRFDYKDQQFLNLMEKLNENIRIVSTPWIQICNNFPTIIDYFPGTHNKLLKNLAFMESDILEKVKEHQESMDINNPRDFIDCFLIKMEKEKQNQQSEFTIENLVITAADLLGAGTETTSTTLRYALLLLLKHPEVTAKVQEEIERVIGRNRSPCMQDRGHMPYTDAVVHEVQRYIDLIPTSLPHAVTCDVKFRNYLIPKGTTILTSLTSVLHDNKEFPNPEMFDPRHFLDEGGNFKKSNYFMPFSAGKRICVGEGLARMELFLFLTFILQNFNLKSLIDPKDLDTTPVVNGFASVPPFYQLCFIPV

CYP2D6 = CYP2D6 (Homo sapiens, UniProt P10635); test: Inhibition of CYP2D6 at 13 uM; format: ADME
CYP2D6, sequence (P10635 whole entry): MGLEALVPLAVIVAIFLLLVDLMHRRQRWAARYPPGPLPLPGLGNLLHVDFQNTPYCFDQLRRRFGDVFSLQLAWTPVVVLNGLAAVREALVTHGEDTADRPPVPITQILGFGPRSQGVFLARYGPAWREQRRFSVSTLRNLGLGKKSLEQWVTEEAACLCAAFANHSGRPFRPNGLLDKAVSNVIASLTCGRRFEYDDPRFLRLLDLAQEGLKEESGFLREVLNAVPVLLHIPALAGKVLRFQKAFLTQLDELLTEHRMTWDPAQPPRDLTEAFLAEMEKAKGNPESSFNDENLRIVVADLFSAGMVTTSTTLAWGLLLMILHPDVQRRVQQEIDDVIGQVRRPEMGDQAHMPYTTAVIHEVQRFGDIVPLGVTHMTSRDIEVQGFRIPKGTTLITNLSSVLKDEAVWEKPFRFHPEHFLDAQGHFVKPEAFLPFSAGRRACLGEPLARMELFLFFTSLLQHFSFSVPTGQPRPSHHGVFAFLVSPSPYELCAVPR

CYP1A2 = biological target: T1, CYP1A2 (Homo sapiens, UniProt P05177); test: Inhibition of CYP1A2 at 13 uM; format: ADME
T1 sequence (P05177 whole entry): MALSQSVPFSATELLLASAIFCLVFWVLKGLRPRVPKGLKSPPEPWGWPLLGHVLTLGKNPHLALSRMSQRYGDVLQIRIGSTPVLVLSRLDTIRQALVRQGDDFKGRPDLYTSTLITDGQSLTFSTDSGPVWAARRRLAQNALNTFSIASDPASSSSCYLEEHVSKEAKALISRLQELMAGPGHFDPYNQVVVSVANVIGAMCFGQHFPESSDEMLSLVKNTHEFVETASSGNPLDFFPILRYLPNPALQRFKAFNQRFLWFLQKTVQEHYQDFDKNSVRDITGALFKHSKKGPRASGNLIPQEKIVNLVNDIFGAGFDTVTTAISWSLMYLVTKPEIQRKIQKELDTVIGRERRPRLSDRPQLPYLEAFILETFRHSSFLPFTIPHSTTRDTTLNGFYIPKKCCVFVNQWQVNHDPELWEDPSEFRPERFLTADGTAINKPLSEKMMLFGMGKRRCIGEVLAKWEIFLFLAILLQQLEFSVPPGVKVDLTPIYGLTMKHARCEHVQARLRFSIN

CYP2C9 = CYP2C9 (Homo sapiens, UniProt P11712); test: Inhibition of CYP2C9 at 13 uM; format: ADME
CYP2C9, sequence (P11712 whole entry): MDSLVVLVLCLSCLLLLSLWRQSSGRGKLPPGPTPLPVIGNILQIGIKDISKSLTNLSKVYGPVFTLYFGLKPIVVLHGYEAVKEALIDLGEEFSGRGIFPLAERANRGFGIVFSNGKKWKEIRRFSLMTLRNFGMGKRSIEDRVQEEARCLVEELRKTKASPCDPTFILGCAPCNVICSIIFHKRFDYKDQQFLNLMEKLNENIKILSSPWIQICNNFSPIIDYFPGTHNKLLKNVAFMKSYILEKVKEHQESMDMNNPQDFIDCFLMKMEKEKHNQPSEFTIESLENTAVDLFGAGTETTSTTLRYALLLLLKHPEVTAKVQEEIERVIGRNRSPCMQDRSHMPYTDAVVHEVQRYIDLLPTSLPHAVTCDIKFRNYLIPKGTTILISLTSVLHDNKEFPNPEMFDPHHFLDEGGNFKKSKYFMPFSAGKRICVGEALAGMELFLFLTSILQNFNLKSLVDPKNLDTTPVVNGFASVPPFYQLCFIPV

CYP3A4 = CYP3A4 (Homo sapiens, UniProt P08684); test: Inhibition of CYP3A4 at 13 uM; format: ADME
CYP3A4, sequence (P08684 whole entry): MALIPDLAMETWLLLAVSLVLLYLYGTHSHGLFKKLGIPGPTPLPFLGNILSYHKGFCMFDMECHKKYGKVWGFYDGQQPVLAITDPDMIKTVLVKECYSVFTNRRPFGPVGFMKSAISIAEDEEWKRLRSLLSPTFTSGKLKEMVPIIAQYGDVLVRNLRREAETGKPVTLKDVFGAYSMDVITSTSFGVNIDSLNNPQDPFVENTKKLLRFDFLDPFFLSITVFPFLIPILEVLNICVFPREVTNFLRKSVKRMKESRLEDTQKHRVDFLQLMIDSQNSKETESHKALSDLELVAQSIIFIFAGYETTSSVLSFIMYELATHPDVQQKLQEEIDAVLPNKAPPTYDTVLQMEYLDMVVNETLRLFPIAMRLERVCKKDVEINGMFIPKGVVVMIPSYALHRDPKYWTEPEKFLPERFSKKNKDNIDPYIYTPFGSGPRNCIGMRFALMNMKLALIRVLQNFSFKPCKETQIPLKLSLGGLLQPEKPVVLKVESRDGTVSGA

[14] = Apparent permeability from apical to basolateral side of human Caco2 cells at pH 7.4 by LCMS; format: ADME, cell-based; details: Caco-2, pH 7.4
Rattus norvegicus [15] = test: Ratio of […] to fraction unbound in Sprague-Dawley rat at 3 to 5 umol/kg, iv; format: ADME, organism-based; details: in vivo
[16] = Clearance in C57BL/6 mouse at 20 umol/kg, iv and 20 umol/kg, po; format: ADME, organism-based; details: in vivo
[17] = Volume of distribution in C57BL/6 mouse at 20 umol/kg, iv and 20 umol/kg, po; format: ADME, organism-based; details: in vivo
[18] = Half life in C57BL/6 mouse at 20 umol/kg, po; format: ADME, organism-based; details: in vivo
[19] = Oral bioavailability in C57BL/6 mouse at 20 umol/kg; format: ADME, organism-based; details: in vivo
Homo sapiens = species: Homo sapiens; test: Ratio IC50 for human ACC2 to IC50 for human ACC1
[20] = biological target: Voltage-gated inwardly rectifying potassium channel KCNH2 (Homo sapiens, UniProt Q12809)

CC(C)(C)OC(=O)NC[C@H]1CC[C@H](CNC(=O)c2cc(N3CCC(CCN4CC(O)C4)CC3)nc3ccccc23)CC1
logD [1]: 3.6
solubility at 16 h [2]: 80 µM (≈ 46.4 µg/mL)
fraction unbound at 18 h, 10 µM [3]: 0.033
microsomal CLint at 1 µM [4]: 16 µL/min/mg
clearance [5]: 70 mL/min/kg
IC50 (Acetyl-CoA carboxylase 1 [6]): 1000 nM
clearance [7]: 33 mL/min/kg
Vd [8]: 3.6 L/kg
half-life [9]: 4.3 h
bioavailability [10]: 135%
IC50 [11]: 150 nM
Activity (Rattus norvegicus [12]): 50%
IC50 (Acetyl-CoA carboxylase 1 [13]): 250 nM

CC(C)(C)OC(=O)NC[C@H]1CC[C@H](CNC(=O)c2cc(N3CCC(CN)CC3)nc3ccccc23)CC1
logD [1]: 3.2
IC50 (Acetyl-CoA carboxylase 2): 690 nM
IC50 (Acetyl-CoA carboxylase 1 [6]): 4300 nM

CN(C)CCN1CCN(c2cc(C(=O)NC[C@H]3CC[C@H](CNC(=O)OC(C)(C)C)CC3)c3ccccc3n2)CC1
logD [1]: 3.4
solubility at 16 h [2]: 73 µM (≈ 40.4 µg/mL)
microsomal CLint at 1 µM [4]: < 12 µL/min/mg
inhibition at 13 µM (CYP2C19): < 50%
inhibition at 13 µM (CYP2D6): < 50%
IC50 (Acetyl-CoA carboxylase 2): 730 nM
IC50 (Acetyl-CoA carboxylase 1 [6]): 5300 nM
inhibition at 13 µM (CYP1A2): < 50%
inhibition at 13 µM (CYP2C9): < 50%
inhibition at 13 µM (CYP3A4): < 50%

CC(C)(C)OC(=O)NC[C@H]1CC[C@@H](CNC(=O)c2cc(-c3ccccc3)nc3ccccc23)CC1
IC50 (Acetyl-CoA carboxylase 2): 1000 nM

CC(C)(C)OC(=O)NC[C@H]1CC[C@H](CNC(=O)c2cc(-c3ccc(CN)cc3)nc3ccccc23)CC1
logD [1]: 3.2
IC50 (Acetyl-CoA carboxylase 1 [6]): 1700 nM

CC(C)(C)OC(=O)NC[C@H]1CC[C@H](CNC(=O)c2cc(N3CCC(CCN)CC3)nc3ccccc23)CC1
logD [1]: 3.2
Papp A→B [14]: 0.5 ×10⁻⁶ cm/s
IC50 (Acetyl-CoA carboxylase 2): 89 nM
IC50 (Acetyl-CoA carboxylase 1 [6]): 780 nM

CN(C)CCC1CCN(c2cc(C(=O)NC[C@H]3CC[C@H](CNC(=O)OC(C)(C)C)CC3)c3ccccc3n2)CC1
logD [1]: 3.6
solubility at 16 h [2]: 79 µM (≈ 43.6 µg/mL)
fraction unbound at 18 h, 10 µM [3]: 0.034
microsomal CLint at 1 µM [4]: 14 µL/min/mg
clearance [5]: 32 mL/min/kg
Ratio (Rattus norvegicus [15]): 800
inhibition at 13 µM (CYP2C19): < 50%
inhibition at 13 µM (CYP2D6): < 50%
IC50 (Acetyl-CoA carboxylase 2): 110 nM
IC50 (Acetyl-CoA carboxylase 1 [6]): 1200 nM
clearance [16]: 46 mL/min/kg
Vd [17]: 6.7 L/kg
half-life [18]: 4.5 h
bioavailability [19]: 131%
IC50 [11]: 190 nM
Activity (Rattus norvegicus [12]): 50%
inhibition at 13 µM (CYP1A2): < 50%
inhibition at 13 µM (CYP2C9): < 50%
inhibition at 13 µM (CYP3A4): < 50%
Ratio IC50 (Homo sapiens): 10
IC50 [20]: > 33000 nM
IC50 (Acetyl-CoA carboxylase 1 [13]): 460 nM

CC(C)(C)OC(=O)NC[C@H]1CC[C@H](CNC(=O)c2cc(Cl)nc3ccccc23)CC1
logD [1]: 4.9

CN(C)CCn1cc(-c2cc(C(=O)NC[C@H]3CC[C@H](CNC(=O)OC(C)(C)C)CC3)c3ccccc3n2)cn1
logD [1]: 3.6
IC50 (Acetyl-CoA carboxylase 1 [6]): 1300 nM

CCOC(=O)NC[C@H]1CC[C@H](CNC(=O)c2cc(N3CCC(CCN(C)C)CC3)nc3ccccc23)CC1
logD [1]: 2.6
IC50 (Acetyl-CoA carboxylase 2): 1400 nM
IC50 (Acetyl-CoA carboxylase 1 [6]): 8000 nM

CN(C)CCC1CCN(c2cc(C(=O)NC[C@H]3CC[C@H](CNC(=O)OC4CCOCC4)CC3)c3ccccc3n2)CC1
logD [1]: 2.3

CC(C)(C)OC(=O)NC[C@H]1CC[C@H](CNC(=O)c2cc(N3CCC(CCO)CC3)nc3ccccc23)CC1
logD [1]: 4.5
IC50 (Acetyl-CoA carboxylase 2): 230 nM
IC50 (Acetyl-CoA carboxylase 1 [6]): 2300 nM
Ratio IC50 (Homo sapiens): 10

Cc1noc(C)c1-c1cc(C(=O)NC[C@H]2CC[C@H](CNC(=O)OC(C)(C)C)CC2)c2ccccc2n1
logD [1]: 5

CC(C)(C)OC(=O)NC[C@H]1CC[C@H](CNC(=O)c2cc(-c3ccccc3)nc3[nH]ccc23)CC1
logD [1]: 4.7
IC50 (Acetyl-CoA carboxylase 2): 780 nM
